Bioassay records deposited in PubChem BioAssay by Johns Hopkins Ion Channel Center.
KCNK3 block – human KCNK3 channel inhibition, primary screen. O14649. CHO-KCNK3 thallium flux, FluxOR fluorescence; hits give low values. B-score at 10 µM. 340,000 tested, 0.84% active. AID 602410;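 active = B-score under library mean minus 4 SD, starting fluorescence ratio at most library mean plus 5 SD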;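 note: more negative B-score means stronger inhibition of thallium flux through KCNK3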
Kir21 inh – Kir2.1 (mouse) channel inhibition | P35561 | HEK293-Kir2.1, FluxOR thallium flux fluorescence; hits give low values | B-score at 10 µM | 310,000 tested, 0.85% active;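 active = fluorescence ratio B-score at or below minus 3 SD of library scores, with starting-brightness B-score within 2 SD, cut at about -4.2 in these data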;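 note: channel flux triggered by added potassium and thallium sulfate stimulus; B-score of peak minus minimum fluorescence over baseline after thallium stimulus; more negative B-score means stronger Kir2.1 block with less thallium influx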
KCNK9 inh – blocks the human KCNK9 two-pore domain potassium channel | AID 488922 | B-score at 10 µM | HEK293 KCNK9, FluxOR thallium flux fluorescence; hits give low values | 310,000 tested, 1.2% active | Q9NPC2;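 active = ratio B-score over 3 SD below the library mean, with starting fluorescence within 5 SD of its mean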;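 note: negative B-score means less thallium flux so channel inhibition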
KCNQ1 pot – potentiates or activates the human KCNQ1 potassium channel. P51787. CHO-K1 KCNQ1, thallium flux FluxOR fluorescence; hits give high values. B-score at 10 µM. 310,000 tested, 0.35% active;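 active = fluorescence ratio B-score, a plate-corrected score, at least three library SD, with initial intensity B-score within 5 SD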
Target sequence (P51787 whole entry, looked up): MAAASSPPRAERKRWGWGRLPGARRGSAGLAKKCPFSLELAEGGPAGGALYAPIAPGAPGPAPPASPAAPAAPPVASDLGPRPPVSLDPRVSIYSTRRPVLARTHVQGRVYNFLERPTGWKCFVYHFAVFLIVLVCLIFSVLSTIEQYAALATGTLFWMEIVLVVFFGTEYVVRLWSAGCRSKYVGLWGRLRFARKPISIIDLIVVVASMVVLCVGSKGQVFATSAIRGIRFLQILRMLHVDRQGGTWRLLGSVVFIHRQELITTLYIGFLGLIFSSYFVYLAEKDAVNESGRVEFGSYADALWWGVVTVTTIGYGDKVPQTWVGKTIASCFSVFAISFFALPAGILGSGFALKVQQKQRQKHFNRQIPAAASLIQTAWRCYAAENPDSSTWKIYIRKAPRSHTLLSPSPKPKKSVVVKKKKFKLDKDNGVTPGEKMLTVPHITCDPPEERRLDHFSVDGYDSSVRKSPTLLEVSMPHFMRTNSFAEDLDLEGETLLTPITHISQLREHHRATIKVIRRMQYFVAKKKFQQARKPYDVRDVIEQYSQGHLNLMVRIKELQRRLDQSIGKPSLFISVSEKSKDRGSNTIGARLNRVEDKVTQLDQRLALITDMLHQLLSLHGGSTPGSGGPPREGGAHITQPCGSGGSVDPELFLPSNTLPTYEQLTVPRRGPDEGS
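Schedule – 37 °C overnight plating, 90-min dark dye load, 20-min compound pretreatment · System – stable KCNQ1 CHO-K1 line · Probe or stimulus – thallium- and potassium-containing depolarizing buffer · Measured by – kinetic FluxOR fluorescence, 10 s baseline plus 110 s post-stimulus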
hERG rescue – hERG (human) protection from proarrhythmic block; CHO-hERG, FluxOR thallium flux, dofetilide IC70 present; activation (rescue from dofetilide block), less the hit threshold, % at 10 µM; 310,000 tested, 0.51% active; AID 1511;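 active = activation above the mean of controls blocked by dofetilide plus 5 SD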;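 note: thallium influx through hERG after potassium depolarization seen as dye fluorescence rise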
KCNQ1 block – human KCNQ1 channel inhibition; B-score at 10 µM; 310,000 tested, 1.3% active; P51787; CHO-K1 KCNQ1, FluxOR thallium flux fluorescence; hits give high values;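 active = compounds whose thallium flux B-score, printed positive for inhibition, exceeds three library SD while starting fluorescence stays within three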;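 note: channel opened by potassium depolarization with thallium stimulus after 20 min compound exposure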
* marks the source's active call; other numbers are inactive results. Shown are actives, neighbours in structure and some others; about 3.8% of the full set was active somewhere.

O=C(NC(=S)N1CCN(Cc2ccc3c(c2)OCO3)CC1)c1cccc(Br)c1 was read as KCNK3 block inactive, Kir21 inh 0.63, KCNK9 inh inactive, KCNQ1 pot 29*, hERG rescue 25.3* and KCNQ1 block inactive.
`Cc1ccccc1C(=O)N1CCC(C(=O)N(CC(C)C)c2c(N)n(Cc3ccccc3)c(=O)[nH]c2=O)CC1` gave KCNK3 block inactive, Kir21 inh -0.18, KCNK9 inh inactive, KCNQ1 pot inactive, hERG rescue -13.5 and KCNQ1 block inactive.
For CSc1nc2c(cc1C#N)C(=O)CC(C)(C)C2 the results were KCNK3 block inactive, Kir21 inh 0.06, KCNK9 inh inactive, KCNQ1 pot inactive, hERG rescue -7.0 and KCNQ1 block inactive.
For CCN(CC)CCN(CC(=O)N(C1CCCCC1)C1CCCCC1)C(=O)c1ccco1 the results were KCNK3 block inactive, Kir21 inh -4.38*, KCNK9 inh inactive, KCNQ1 pot inactive, hERG rescue -10.2 and KCNQ1 block inactive.
COCC(C)n1c(C)cc(C(=O)COC(=O)CN=C2NS(=O)(=O)c3ccccc32)c1C (stereo not drawn) was read as KCNK3 block inactive, Kir21 inh 0.51, KCNK9 inh inactive, KCNQ1 pot inactive, hERG rescue -11.9 and KCNQ1 block inactive.
For Cc1ccc(NC(=S)NNC(=O)C2CC2c2ccc(C)cc2)cc1 (stereo not drawn) the results were KCNK3 block inactive, Kir21 inh -1.17, KCNK9 inh inactive, KCNQ1 pot inactive, hERG rescue -6.0 and KCNQ1 block inactive.
CC(C)COc1ccc(S(=O)(=O)n2cc(F)c(=O)[nH]c2=O)cc1 was read as KCNK3 block inactive, Kir21 inh 0.02, KCNK9 inh inactive, KCNQ1 pot inactive, hERG rescue 5.0* and KCNQ1 block inactive.
`COc1ccc(C2CC(c3cccs3)=NN2C(=O)CSc2nc3c(cnn3-c3ccccc3)c(=O)[nH]2)cc1` (stereo not drawn) gave KCNK3 block inactive, Kir21 inh 0.61, KCNK9 inh inactive, KCNQ1 pot inactive, hERG rescue -16.2 and KCNQ1 block 6*.
Screening CCCC(c1nnnn1C(C)(C)CC)N(Cc1ccco1)Cc1cc2ccc(OC)cc2[nH]c1=O (stereo not drawn) returned KCNK3 block inactive, Kir21 inh -0.19, KCNK9 inh -6.77*, KCNQ1 pot inactive, hERG rescue -10.2 and KCNQ1 block inactive.
`COc1ccccc1NS(=O)(=O)c1cc(Cl)ccc1OC` gave KCNK3 block inactive, Kir21 inh -4.84*, KCNK9 inh inactive, KCNQ1 pot inactive, hERG rescue -12.0 and KCNQ1 block inactive.
For CC(C)C[C@H](NC(=O)OC(C)(C)C)C(=O)N/N=C/c1ccc2nccnc2c1 the results were KCNK3 block inactive, Kir21 inh 0.56, KCNK9 inh inactive, KCNQ1 pot inactive, hERG rescue -11.8 and KCNQ1 block inactive.
`CCOC(=O)CSc1cc(CSc2ccccc2)nc(-c2ccccc2)n1` gave KCNK3 block inactive, Kir21 inh 1.47, KCNK9 inh -6.67*, KCNQ1 pot inactive, hERG rescue -7.9 and KCNQ1 block inactive.
For O=C(Nc1cc([N+](=O)[O-])ccc1O)NC1CCS(=O)(=O)C1 (stereo not drawn) the results were KCNK3 block inactive.
For COc1cccc(-c2ccc(NC(=O)C3CCCN(Cc4cnc(C)n4C)C3)cc2)c1 (stereo not drawn) the results were KCNK3 block inactive, Kir21 inh -0.29, KCNK9 inh inactive, KCNQ1 pot inactive, hERG rescue -20.1 and KCNQ1 block inactive.
Screening O=C(Nc1cccc(Cl)c1)N(CCN1CCOCC1)Cc1ccccc1F returned KCNK3 block inactive, Kir21 inh 0.23, KCNK9 inh inactive, KCNQ1 pot inactive, hERG rescue -18.9 and KCNQ1 block inactive.
Screening CCOC(=O)c1c(NC(=O)C(C)NCc2ccco2)sc2c1CCC(C)C2 (stereo not drawn) returned KCNK3 block inactive, Kir21 inh 0.52, KCNK9 inh inactive, KCNQ1 pot inactive, hERG rescue -10.6 and KCNQ1 block 6*.
For Cc1cc(C)c2c(N=NN3CCOCC3)[nH]nc2n1 the results were KCNK3 block inactive, Kir21 inh -2.62, KCNK9 inh inactive, KCNQ1 pot inactive, hERG rescue -15.4 and KCNQ1 block inactive.
For Nc1nc(Nc2ccccc2)nc(NCc2ccccc2)c1[N+](=O)[O-] the results were KCNK3 block inactive, Kir21 inh 0.83, KCNK9 inh inactive, KCNQ1 pot inactive, hERG rescue -4.1 and KCNQ1 block inactive.
For CC1CN(C(=S)NC(=O)c2ccc(Cl)cc2)CC(C)O1 (stereo not drawn) the results were KCNK3 block inactive, Kir21 inh 1.63, KCNK9 inh inactive, KCNQ1 pot inactive, hERG rescue 6.4* and KCNQ1 block inactive.
`Cc1ccc(C(=O)Nc2cccc(O)c2)cc1S(=O)(=O)N1CCCCCC1` gave KCNK3 block inactive, Kir21 inh -0.56, KCNK9 inh inactive, KCNQ1 pot inactive, hERG rescue -5.0 and KCNQ1 block inactive.
`CC(NCCC1(C(C)C)CCOC(C)(C)C1)c1cccs1` (stereo not drawn) gave KCNK3 block inactive, Kir21 inh -0.42, KCNK9 inh inactive, KCNQ1 pot inactive, hERG rescue -7.9 and KCNQ1 block inactive.
`Cc1ccc(OCC(=O)Nc2ccccc2N2CCOCC2)c(C)c1` gave KCNK3 block inactive, Kir21 inh -8.87*, KCNK9 inh inactive, KCNQ1 pot inactive, hERG rescue -4.2 and KCNQ1 block inactive.
CCCCNCC#CCOc1cc(C)ccc1C(C)C was read as KCNK3 block inactive, Kir21 inh -4.69*, KCNK9 inh inactive, KCNQ1 pot inactive, hERG rescue -24.1 and KCNQ1 block inactive.
COc1cc(CNCCCN2CCOCC2)cc(Cl)c1OCC(=O)NC(C)(C)C was read as KCNK3 block inactive, Kir21 inh 1.7, KCNK9 inh inactive, KCNQ1 pot inactive, hERG rescue -4.7 and KCNQ1 block inactive.
For CCOC(=O)C1=C(C)N=c2s/c(=C\c3ccncc3)c(=O)n2C1c1ccc2c(c1)OCO2 (stereo not drawn) the results were KCNK3 block inactive, Kir21 inh -0.76, KCNK9 inh inactive, KCNQ1 pot inactive, hERG rescue -13.5 and KCNQ1 block 8*.
Oc1ccccc1CN(Cc1ccco1)CC(O)COCc1ccc(Cl)cc1 (stereo not drawn) was read as KCNK3 block inactive, Kir21 inh -0.85, KCNK9 inh inactive, KCNQ1 pot inactive, hERG rescue -8.2 and KCNQ1 block inactive.
`CCC(=O)N(CCC(c1ccccc1)c1ccco1)Cc1cccs1` (stereo not drawn) gave KCNK3 block inactive, Kir21 inh -7.41*, KCNK9 inh -13.7*, KCNQ1 pot inactive, hERG rescue -10.6 and KCNQ1 block inactive.
For COc1ccc(/C=N\N2CCN(Cc3ccccc3Cl)CC2)cc1 the results were KCNK3 block inactive, Kir21 inh -0.22, KCNK9 inh inactive, KCNQ1 pot inactive, hERG rescue -8.9 and KCNQ1 block inactive.
